{"data": "Measurements of several laboratories", "target": "Dual specificity mitogen-activated protein kinase kinase 6 (MAP2K6, Homo sapiens, UniProt P52564)", "One construct used (P52564 1-334)": "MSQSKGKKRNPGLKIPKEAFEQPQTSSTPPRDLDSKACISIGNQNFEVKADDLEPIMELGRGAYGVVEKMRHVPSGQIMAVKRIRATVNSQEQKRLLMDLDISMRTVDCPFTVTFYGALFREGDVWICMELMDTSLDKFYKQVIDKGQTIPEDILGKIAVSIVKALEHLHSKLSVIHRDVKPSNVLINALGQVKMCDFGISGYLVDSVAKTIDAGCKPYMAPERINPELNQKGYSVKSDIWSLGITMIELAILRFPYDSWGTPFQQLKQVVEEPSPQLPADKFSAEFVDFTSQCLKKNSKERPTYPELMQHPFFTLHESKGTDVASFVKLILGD", "note": "Protocols differ between the studies behind these lines."}
{"Structure (SMILES)": "CCN1CCN(Cc2ccc(C(=O)Nc3ccc(C)c(Oc4ccc5c(c4)CC(=O)N5)c3)cc2C(F)(F)F)CC1", "assay": "binding, competition with immobilised ligand", "conditions": "1 µM", "remaining binding": "100%"}
{"Structure (SMILES)": "C[C@H](c1ccnc(Nc2nc3ccc(-c4cc(N(C)C)ncn4)cc3[nH]2)c1)N1CCN(C(=O)CC(F)(F)F)CC1", "assay": "cell-free assay, competition with immobilised ligand", "conditions": "0.1 µM", "remaining binding": "96%"}
{"Structure (SMILES)": "C[C@H]1CCN(c2nccc(-c3cnn4ncccc34)n2)C1", "assay": "binding", "conditions": "1 µM", "remaining binding": "100%"}
{"Structure (SMILES)": "CC(=O)C1=C(C)N(c2cccc(C(F)(F)F)c2)C(=O)N[C@@H]1c1ccc(C#N)nc1", "assay": "cell-free assay, competition with immobilised ligand", "conditions": "1 µM", "remaining binding": "94.6%"}
{"Structure (SMILES)": "Cc1cnc(Nc2ccc(C(=O)N3CCC(N4CCCC4)CC3)cc2)nc1-c1cc2ccccc2s1", "assay": "binding, competition with immobilised ligand", "conditions": "1 µM", "remaining binding": "30%"}
{"Structure (SMILES)": "Nc1cnc(N2CCc3cc(S(=O)(=O)Nc4c(F)cc(Cl)cc4F)cc(N4CCCC4=O)c32)nc1", "assay": "cell-free assay, competition with immobilised ligand", "conditions": "1 µM", "remaining binding": "71%"}
{"Structure (SMILES)": "CN(CCCC(F)(F)F)c1nccc(-c2cnn3ncccc23)n1", "assay": "binding", "conditions": "1 µM", "remaining binding": "100%"}
{"Structure (SMILES)": "CNC(=O)Nc1ccc2c(c1)CC[C@@]21OC(=O)N(CC(=O)N(Cc2ccc(F)cc2)[C@@H](C)C(F)(F)F)C1=O", "assay": "cell-free assay, competition with immobilised ligand", "conditions": "1 µM", "remaining binding": "100%"}
{"Structure (SMILES)": "COc1ncc2cc3ccccc3nc2c1C#N", "assay": "cell-free assay, competition with immobilised ligand", "conditions": "5 µM", "remaining binding": "100%"}
{"Structure (SMILES)": "Nc1ncc2c(n1)-c1c([nH]c3ccc(C#CC4CC4)cc13)CCCC2", "assay": "binding, competition with immobilised ligand", "conditions": "1 µM", "remaining binding": "100%"}
{"Structure (SMILES)": "Cn1nc(C(F)(F)F)cc1-c1cnc(N2CCc3cc(S(=O)(=O)Nc4c(F)cc(Cl)cc4F)cc(N4CCCC4=O)c32)nc1", "assay": "cell-free assay, competition with immobilised ligand", "conditions": "1 µM", "remaining binding": "100%"}
{"Structure (SMILES)": "O=C(c1ccc(Nc2ncc(Cl)c(-c3ccc(Cl)s3)n2)cc1)N1CCC(N2CCCC2)CC1", "assay": "binding, competition with immobilised ligand", "conditions": "1 µM", "remaining binding": "29%"}
{"Structure (SMILES)": "CN(C)c1ncc(F)c(-c2cnn3ncccc23)n1", "assay": "binding", "conditions": "1 µM", "remaining binding": "100%"}
{"Structure (SMILES)": "COc1cnc(Nc2cccc(S(N)(=O)=O)c2)nc1N1CCN(c2ccccc2)CC1", "assay": "binding, competition with immobilised ligand", "conditions": "1 µM", "remaining binding": "100%"}
{"Structure (SMILES)": "CC1CCCN1c1nccc(-c2cnn3ncccc23)n1 (stereo not drawn)", "assay": "binding", "conditions": "1 µM", "remaining binding": "100%"}
{"Structure (SMILES)": "CO[C@@H](C)c1c(Nc2ccc([C@@H](N(C)C(=O)C3CCS(=O)(=O)CC3)C(F)(F)F)cc2)cnc2cc(Cl)nn12", "assay": "cell-free assay, competition with immobilised ligand", "conditions": "1 µM", "remaining binding": "92%"}
{"Structure (SMILES)": "COc1cnc(Nc2cccc(S(N)(=O)=O)c2)nc1N1CCN(c2ccccc2)C(=O)C1", "assay": "binding, competition with immobilised ligand", "conditions": "1 µM", "remaining binding": "100%"}
{"Structure (SMILES)": "CC1=C(C#N)[C@@H](c2ccc3[nH]nc(C)c3c2)C(C#N)=C(c2ccc(Cl)cc2)N1", "assay": "cell-free assay, competition with immobilised ligand", "conditions": "1 µM", "remaining binding": "100%"}
{"Structure (SMILES)": "COc1ccnn2ncc(-c3ccnc(N(C)C)n3)c12", "assay": "binding", "conditions": "1 µM", "remaining binding": "100%"}
{"Structure (SMILES)": "O=C(c1ccc(Nc2ncc(Cl)c(-c3cc4ccccc4s3)n2)cc1)N1CCC(N2CCCC2)CC1", "assay": "binding, competition with immobilised ligand", "conditions": "1 µM", "remaining binding": "37%"}
{"Structure (SMILES)": "N[C@H]1CCN(c2nccc(-c3cnn4ncccc34)n2)C1", "assay": "binding", "conditions": "1 µM", "remaining binding": "100%"}
{"Structure (SMILES)": "O=C(NCC1CCOCC1)c1n[nH]cc1NC(=O)c1c(F)cccc1F", "assay": "binding, competition with immobilised ligand", "conditions": "1 µM", "remaining binding": "95%"}
{"Structure (SMILES)": "FC(F)(F)Oc1cccc(-c2cnc3ccc(-c4ccncc4)nn23)c1", "assay": "cell-free assay, competition with immobilised ligand", "conditions": "5 µM", "remaining binding": "84%"}
{"Structure (SMILES)": "CN(c1nccc(-c2cnn3ncccc23)n1)C1CC1", "assay": "binding", "conditions": "1 µM", "remaining binding": "100%"}
